Experimental data: paper PMC7034990 (Science Advances, 2020)

Legend:
[1] = system: F508del-CFTR CFBE41o− cells; experiment: HS-YFP assay in CFBE41o− cells expressing F508del-CFTR; format: cell-based
F508del-CFTR FRT cells = experiment: Transepithelial electrical conductance; format: cell-based; conditions: 24 hours, compared to VX-809 (1 μM)
Summary of the method: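 F508del-CFTR FRT cells on porous membranes were treated 24 h at 37°C, 5% CO2. Same saline both sides: 130 mM NaCl, 10 mM Na-Hepes pH 7.3, 10 mM glucose. TEER was read at baseline, after forskolin 20 μM + genistein 50 μM, then after PPQ102 30 μM, waiting 10 min per step. TEER values were converted to TEEC.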

[2] = system: bronchial epithelial cells (F508del/F508del, F508del/other mutation, non-CF); experiment: TEEC/PD technique; format: cell-based, human; conditions: for F508del-CFTR function, ∆Ieq: 10 nM
Summary of the method: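 CF and non-CF primary bronchial epithelia at air-liquid interface on 0.33-cm2 inserts were treated 24 h at 37°C, 5% CO2. Measurements used Coon's F12 with NaHCO3 replaced by 20 mM Na-Hepes (pH 7.3), after 1 h equilibration. TEER and PD were read at baseline, after apical amiloride 10 μM, forskolin 10 μM + genistein 50 μM bilateral, then apical PPQ102 30 μM, 10 min each. Ieq came from Ohm's law; ∆Ieq = change on PPQ102.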

[3] = molecular target: F508del-CFTR in CFBE41o− cells (Homo sapiens, UniProt P13569, DEL508-508); experiment: F508del-CFTR half-life after cycloheximide block of protein synthesis; format: cell-based; conditions: 24 hours of treatment then cycloheximide, ARN23765 1 nM, VX-809 1 μM
ENaC = molecular target: T1, ENaC (Homo sapiens, UniProt P37088+P51168+P51170); experiment: ENaC function from the response to apical amiloride; format: cell-based; conditions: amiloride 10 μM; correctors for 24 hr
T1 sequence (P37088 1-669): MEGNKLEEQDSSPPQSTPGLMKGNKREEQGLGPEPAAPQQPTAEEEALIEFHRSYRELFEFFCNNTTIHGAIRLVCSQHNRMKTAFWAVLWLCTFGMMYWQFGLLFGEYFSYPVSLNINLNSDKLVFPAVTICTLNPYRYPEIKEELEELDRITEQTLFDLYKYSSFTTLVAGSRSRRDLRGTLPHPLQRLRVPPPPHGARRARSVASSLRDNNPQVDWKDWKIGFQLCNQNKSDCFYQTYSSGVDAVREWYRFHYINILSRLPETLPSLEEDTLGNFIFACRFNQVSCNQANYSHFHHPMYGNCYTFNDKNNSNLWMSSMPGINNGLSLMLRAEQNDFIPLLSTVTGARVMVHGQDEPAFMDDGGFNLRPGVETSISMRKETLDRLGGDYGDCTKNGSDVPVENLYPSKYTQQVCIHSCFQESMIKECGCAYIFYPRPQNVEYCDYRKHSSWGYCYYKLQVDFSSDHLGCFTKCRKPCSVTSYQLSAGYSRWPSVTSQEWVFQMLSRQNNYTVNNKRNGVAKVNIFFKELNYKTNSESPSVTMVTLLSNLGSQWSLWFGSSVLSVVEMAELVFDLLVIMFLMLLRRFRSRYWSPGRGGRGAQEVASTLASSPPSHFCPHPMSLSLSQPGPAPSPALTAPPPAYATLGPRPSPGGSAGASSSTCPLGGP
T1 sequence (P51168 1-640): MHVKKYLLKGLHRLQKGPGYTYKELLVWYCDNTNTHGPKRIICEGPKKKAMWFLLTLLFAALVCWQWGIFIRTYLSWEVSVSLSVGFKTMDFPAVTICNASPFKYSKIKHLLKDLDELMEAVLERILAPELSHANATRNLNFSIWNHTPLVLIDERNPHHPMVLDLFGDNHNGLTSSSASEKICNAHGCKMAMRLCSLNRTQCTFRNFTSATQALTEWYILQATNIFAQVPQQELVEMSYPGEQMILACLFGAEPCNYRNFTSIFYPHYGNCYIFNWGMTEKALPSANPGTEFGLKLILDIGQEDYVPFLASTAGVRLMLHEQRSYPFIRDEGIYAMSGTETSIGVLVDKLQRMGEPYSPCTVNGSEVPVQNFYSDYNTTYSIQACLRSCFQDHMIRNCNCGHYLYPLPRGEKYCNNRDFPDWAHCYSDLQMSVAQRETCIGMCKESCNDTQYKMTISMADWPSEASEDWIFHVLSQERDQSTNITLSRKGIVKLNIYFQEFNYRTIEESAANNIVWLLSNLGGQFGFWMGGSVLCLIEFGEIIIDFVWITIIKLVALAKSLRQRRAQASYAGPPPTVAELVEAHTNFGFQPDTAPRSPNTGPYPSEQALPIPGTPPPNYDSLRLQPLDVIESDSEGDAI
T1 sequence (P51170 1-649): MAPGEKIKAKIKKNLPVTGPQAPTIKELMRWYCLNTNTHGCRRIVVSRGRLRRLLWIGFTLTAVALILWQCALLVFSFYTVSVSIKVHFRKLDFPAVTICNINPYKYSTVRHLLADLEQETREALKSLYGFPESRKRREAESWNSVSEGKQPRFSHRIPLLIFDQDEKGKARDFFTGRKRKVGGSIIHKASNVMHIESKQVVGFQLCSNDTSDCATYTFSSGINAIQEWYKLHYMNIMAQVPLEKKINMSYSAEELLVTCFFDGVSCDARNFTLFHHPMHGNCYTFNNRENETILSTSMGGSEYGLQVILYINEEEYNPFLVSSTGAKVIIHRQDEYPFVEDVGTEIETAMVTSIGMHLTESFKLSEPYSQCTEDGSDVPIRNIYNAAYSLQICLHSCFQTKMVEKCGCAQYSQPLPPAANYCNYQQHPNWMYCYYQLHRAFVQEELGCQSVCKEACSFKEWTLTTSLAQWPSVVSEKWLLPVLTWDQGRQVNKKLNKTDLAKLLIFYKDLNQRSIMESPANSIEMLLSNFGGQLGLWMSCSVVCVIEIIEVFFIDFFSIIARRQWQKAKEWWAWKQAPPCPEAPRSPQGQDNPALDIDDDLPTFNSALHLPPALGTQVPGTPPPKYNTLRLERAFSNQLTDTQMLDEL
Summary of the method: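 Primary bronchial epithelial cells came from lung-transplant bronchi and were differentiated on porous inserts, then kept 2–3 weeks under air-liquid culture. Correctors or DMSO were given in basolateral medium. Epithelia were mounted in a vertical diffusion chamber, bicarbonate saline (126 mM NaCl, 24 mM NaHCO3, 10 mM glucose) both sides, gassed 5% CO2:95% air, 37°C. Voltage was clamped and short-circuit current recorded. ENaC was blocked with amiloride (10 μM).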

[4] = system: receptors, monoamine transporters, ABC proteins, and hERG channel; experiment: Off-target panel; conditions: 10 μM

CN(C(=O)c1cccc(-n2nc(C(F)(F)F)c3c2[C@@H](Oc2ccc(C(=O)O)cc2)CCC3)c1)c1ccc2c(c1)OC(F)(F)O2 [ARN23765]
F508del-CFTR activity (QR) of the ARN23765/VX-809 combination ([1]; CFBE41o− cells, VX-809 1 μM, ARN23765 10 nM, or both): no additive effect
EC50 ([1]; Homo sapiens, CFBE41o-, 24 h): 400 pM
correction of F508del-CFTR, ∆TEEC (F508del-CFTR FRT cells): high potency and efficacy
F508del-CFTR function, ∆Ieq ([2]; cells from four patients with F508del/F508del, 24 hours): markedly increased F508del-CFTR function, with results comparable to those of VX-809 (1 μM)
F508del-CFTR function, ∆Ieq ([2]; epithelia from two patients with a single copy of F508del and a premature stop codon (R553X and G542X)): notably effective
wild-type CFTR function, ∆Ieq ([2]; non-CF epithelia, ARN23765 10 nM, VX-809 1 μM): elicited a significant increase of wild-type CFTR function
increase of half-life of mature CFTR (band C) [3]: threefold
amplitude of the response to apical amiloride, ENaC function (ENaC): modestly reduced
effects on a panel of relevant biological targets [4]: no alerting effects
